Source: ChEMBL document CHEMBL3400020, “2'-Hydroxy flavanone derivatives as an inhibitors of pro-inflammatory mediators: Experimental and molecular docking studies” (Bioorg Med Chem Lett, 2015)
pIC50: −log10 of the molar value.

Legend:
J774.A1 [1] = experiment: Inhibition of IL-1beta production in mouse J774A.1 cells at 30 uM incubated for 12 hrs by sandwich immunoassay; type: functional; conditions: J774.A1, 12 h
Summary of the method: (§1)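 In RAW 264.7 and J774A.1 macrophages, TNF-α and IL-1β were quantified. Single-point data are % inhibition at 30 µM; otherwise IC50 in µM. Values are from three separate experiments, each in triplicate.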

RAW264.7 [2] = experiment: Inhibition of TNFalpha production in mouse RAW264.7 cells at 30 uM incubated for 6 hrs by sandwich immunoassay; type: functional; conditions: RAW264.7, 6 h; summary of the method: as §1
[3] = Cytotoxicity against mouse J774A.1 cells assessed as cell viability at 50 uM after 24 hrs by MTT assay; type: cell-based, J774.A1; conditions: read-out: Activity
Summary of the method: (§2)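 RAW 264.7 and J774A.1 cells handled in parallel. Viability was read at 50 µM alongside the LPS-stimulated NO (Griess) assay. Values are from three independent experiments, each run in triplicate.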

[4] = Cytotoxicity against mouse RAW264.7 cells assessed as cell viability at 50 uM after 24 hrs by MTT assay; type: cell-based; conditions: read-out: Activity; summary of the method: as §2
J774.A1 [5] = experiment: Inhibition of TNFalpha production in mouse J774A.1 cells at 30 uM incubated for 6 hrs by sandwich immunoassay; type: functional; conditions: J774.A1, 6 h; summary of the method: as §1
J774.A1 [6] = experiment: Inhibition of LPS-induced nitric oxide production in mouse J774A.1 cells pre-incubated for 1 hr followed by LPS stimulation for 24 hrs by Griess reagent based assay; type: functional, cell-based; summary of the method: as §2
RAW264.7 [7] = experiment: Inhibition of IL-1beta production in mouse RAW264.7 cells at 30 uM incubated for 12 hrs by sandwich immunoassay; type: functional; conditions: RAW264.7, 12 h; summary of the method: as §1
RAW264.7 [8] = experiment: Inhibition of LPS-induced nitric oxide production in mouse RAW264.7 cells pre-incubated for 1 hr followed by LPS stimulation for 24 hrs by Griess reagent based assay; type: functional, cell-based; summary of the method: as §2
Rattus norvegicus [9] = experiment: Antiinflammatory activity in Sprague-Dawley rat assessed as inhibition of LPS-induced TNFalpha production at 150 umol/kg, po pre-administered at interval of 12 hrs followed by LPS-stimulation 2 hrs after final dose and measured 2 hrs post LPS challenge by ELISA method; type: functional
RAW264.7 [10] = experiment: Inhibition of TNFalpha production in mouse RAW264.7 cells incubated for 6 hrs by sandwich immunoassay; type: functional, cell-based; conditions: RAW264.7, 6 h; summary of the method: as §1
J774.A1 [11] = experiment: Inhibition of IL-1beta production in mouse J774A.1 cells incubated for 12 hrs by sandwich immunoassay; type: functional, cell-based; conditions: J774.A1, 12 h; summary of the method: as §1
J774.A1 [12] = experiment: Inhibition of TNFalpha production in mouse J774A.1 cells incubated for 6 hrs by sandwich immunoassay; type: functional, cell-based; conditions: J774.A1, 6 h; summary of the method: as §1
Rattus norvegicus [13] = experiment: Antiinflammatory activity in Sprague-Dawley rat assessed as inhibition of LPS-induced IL-1beta production at 150 umol/kg, po pre-administered at interval of 12 hrs followed by LPS-stimulation 6 hrs after final dose and measured 2 hrs post LPS challenge by ELISA method; type: functional
Rattus norvegicus [14] = experiment: Antiinflammatory activity in Sprague-Dawley rat assessed as inhibition of carrageenan-induced paw edema at 150 umol/kg, po administered 1 hr before carrageenan injection and measured 3 hrs post carrageenan challenge
Rattus norvegicus [15] = experiment: Antiinflammatory activity in Sprague-Dawley rat assessed as inhibition of carrageenan-induced paw edema at 150 umol/kg, po administered 1 hr before carrageenan injection and measured 5 hrs post carrageenan challenge
RAW264.7 [16] = experiment: Inhibition of IL-1beta production in mouse RAW264.7 cells incubated for 12 hrs by sandwich immunoassay; type: functional, cell-based; conditions: RAW264.7, 12 h; summary of the method: as §1

pIC50 (J774.A1 [6])	pIC50 (RAW264.7 [8])	pIC50 (RAW264.7 [10])	pIC50 (J774.A1 [11])	pIC50 (J774.A1 [12])	pIC50 (RAW264.7 [16])	Structure (SMILES)	inhibition at 30 µM (J774.A1 [1]) [%]	inhibition at 30 µM (RAW264.7 [2]) [%]	viability at 24 h, 50 µM [3] [%]	viability at 24 h, 50 µM [4] [%]	inhibition at 30 µM (J774.A1 [5]) [%]	inhibition at 30 µM (RAW264.7 [7]) [%]	inhibition in vivo at 150 µmol/kg (Rattus norvegicus [9]) [%]	inhibition in vivo at 150 µmol/kg (Rattus norvegicus [13]) [%]	inhibition in vivo at 150 µmol/kg (Rattus norvegicus [14]) [%]	inhibition in vivo at 150 µmol/kg (Rattus norvegicus [15]) [%]
4.32	4.31					CCCCOc1ccccc1C1CC(=O)c2ccccc2O1 (centres undefined)	42.5	48.7	95.5	78.3	47.7	19.3				
4.45	4.49					COCOc1ccccc1C1CC(=O)c2ccccc2O1 (centres undefined)	33.3	48.6	99.4	92.2	45.2	35.2				
4.35	4.34					CCCOc1ccccc1C1CC(=O)c2ccccc2O1 (centres undefined)	43.6	46	93.6	91.7	44.6	45.7				
4.46	4.49					CC(C)=CCOc1ccccc1C1CC(=O)c2ccccc2O1 (centres undefined)	40.3	41.7	92.3	94.8	31.7	41.8				
4.41	4.41					CCOc1ccccc1C1CC(=O)c2ccccc2O1 (centres undefined)	27.7	38.5	92.7	82.6	38.8	29.6				
		7.40	4.66	6.40		C[C@@H]1C[C@H]2[C@@H]3CCC4=CC(=O)C=C[C@]4(C)[C@@]3(F)[C@@H](O)C[C@]2(C)[C@@]1(O)C(=O)CO [DEXAMETHASONE]							73.4	62.5		
4.54	4.57	4.63	4.64	4.63	4.60	CC(C)c1ccc(COc2ccccc2C2CC(=O)c3ccccc3O2)cc1 (centres undefined)	91.7	80.6	99.7	92.5	78.6	91.5	30.3	24.6	18	32.3
4.88	4.81	4.70	4.52	4.70	4.56	O=C1CC(c2ccccc2OCc2cccc(F)c2)Oc2ccccc21 (centres undefined)	92.7	91.6	92.7	90.3	96.2	93.3	49.6	39.2	5.2	39.5
4.48	4.44					CC(C)COc1ccccc1C1CC(=O)c2ccccc2O1 (centres undefined)	33.5	36.7	84.5	83.3	33.2	30.4				
4.37	4.41					CC(C)CCOc1ccccc1C1CC(=O)c2ccccc2O1 (centres undefined)	43.6	39.2	88.6	81.6	42.6	47.6				
4.35	4.33					COc1ccccc1C1CC(=O)c2ccccc2O1 (centres undefined)	38.3	37.3	89.3	84.3	34.5	37.3				
4.41	4.42					C=CCOc1ccccc1C1CC(=O)c2ccccc2O1 (centres undefined)	47	47.8	84	89.3	38.6	49.3				
4.63	4.72	4.70	4.61	4.65	4.60	O=C1CC(c2ccccc2OCc2ccccc2)Oc2ccccc21 (centres undefined)	91.5	86.1	96.5	91.2	83.1	93.2	32.1	28.4	9.8	35.7
						CC(C)Cc1ccc(C(C)C(=O)O)cc1 (centres undefined) [IBUPROFEN]									30.5	41.4
4.41	4.41					CCCCCOc1ccccc1C1CC(=O)c2ccccc2O1 (centres undefined)	40.1	39.2	92.1	90.3	39.3	41.3				
4.59	4.55	4.75		4.74		O=C1CC(c2ccccc2OCc2ccc(F)cc2)Oc2ccccc21 (centres undefined)	42.1	92.7	91.1	95.2	94.1	45.2	55.4	43.6	18.2	50.5
